Data reported in ChEMBL document CHEMBL1141180, “Synthesis and antiviral activity of helioxanthin analogues” (J Med Chem, 2005).

Test system: Human alphaherpesvirus 1
Assay: Effective concentration to inhibit 50% of herpes simplex virus type 1 replication in a cell culture model
Format: functional, organism-based
Conditions: not given

Point of comparison: CN1Cc2cc3ccc4c(c3c(-c3ccc5c(c3)OCO5)c2C1=O)OCO4, EC50 14 µM. Against it:
- CN(C)C(=O)c1cc2ccc3c(c2c(-c2ccc4c(c2)OCO4)c1C(=O)O)OCO3 — higher, > 50 µM
- NC(=O)c1cc2ccc3c(c2c(-c2ccc4c(c2)OCO4)c1C(N)=O)OCO3 — higher, > 50 µM
- CN1Cc2c(cc3ccc4c(c3c2-c2ccc3c(c2)OCO3)OCO4)C1=O — 21-fold lower, 0.67 µM
- Cc1c(C(=O)OCCCO)cc2ccc3c(c2c1-c1ccc2c(c1)OCO2)OCO3 — higher, > 25 µM
- O=C1OC(O)c2c1c(-c1ccc3c(c1)OCO3)c1c3c(ccc1c2O)OCO3 (stereo not drawn) — higher, > 23 µM

Test system: Human alphaherpesvirus 2
Assay: Effective concentration to inhibit 50% of herpes simplex virus type 2 replication in a cell culture model
Format: functional, organism-based
Conditions: not given

Point of comparison: CN1Cc2c(cc3ccc4c(c3c2-c2ccc3c(c2)OCO3)OCO4)C1=O, EC50 1 µM. Against it:
- CN(C)C(=O)c1cc2ccc3c(c2c(-c2ccc4c(c2)OCO4)c1C(=O)O)OCO3 — higher, > 50 µM
- NC(=O)c1cc2ccc3c(c2c(-c2ccc4c(c2)OCO4)c1C(N)=O)OCO3 — higher, > 50 µM
- Cc1c(C(=O)OCCCO)cc2ccc3c(c2c1-c1ccc2c(c1)OCO2)OCO3 — higher, > 25 µM
- O=C1OC(O)c2c1c(-c1ccc3c(c1)OCO3)c1c3c(ccc1c2O)OCO3 (stereo not drawn) — higher, > 28 µM
- CN1Cc2cc3ccc4c(c3c(-c3ccc5c(c3)OCO5)c2C1=O)OCO4 — 14-fold higher, 14 µM

Test system: Hepatitis B virus
Assay: Effective concentration to inhibit 50% of hepatitis B virus replication in a cell culture model
Format: functional, organism-based
Conditions: not given

Point of comparison: CN1Cc2cc3ccc4c(c3c(-c3ccc5c(c3)OCO5)c2C1=O)OCO4, EC50 0.08 µM. Against it:
- COc1ccc(-c2c3c(cc4ccc5c(c24)OCO5)C(=O)NC3=O)cc1OC — 10-fold higher, 0.8 µM
- O=C1NC(=O)c2c1cc1ccc3c(c1c2-c1ccc2c(c1)OCO2)OCO3 — higher, > 10 µM
- CN(C)C(=O)c1cc2ccc3c(c2c(-c2ccc4c(c2)OCO4)c1C(=O)O)OCO3 — higher, > 10 µM
- NC(=O)c1cc2ccc3c(c2c(-c2ccc4c(c2)OCO4)c1C(N)=O)OCO3 — higher, > 10 µM
- CN1Cc2c(cc3ccc4c(c3c2-c2ccc3c(c2)OCO3)OCO4)C1=O — higher, > 20 µM
- Cc1c(C(=O)OCCCO)cc2ccc3c(c2c1-c1ccc2c(c1)OCO2)OCO3 — higher, > 10 µM
- O=C1OC(O)c2c1c(-c1ccc3c(c1)OCO3)c1c3c(ccc1c2O)OCO3 (stereo not drawn) — higher, > 20 µM

Test system: Hepatitis C virus
Assay: Effective concentration to inhibit 50% of hepatitis C virus replication in a cell culture model
Format: functional, organism-based, Hepacivirus hominis
Conditions: not given
How it was run: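 HCV replicon Huh-Luc/neo cells grown to confluence, then treated with varying drug concentrations in DMEM with 10% dFBS for 3 days. Medium was removed and cells lysed in passive lysis buffer, shaken 15 min at room temperature. Lysate was mixed with luciferase substrate and luminescence read immediately as the measure of replicon activity.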

Point of comparison: CN1Cc2cc3ccc4c(c3c(-c3ccc5c(c3)OCO5)c2C1=O)OCO4, EC50 3 µM. Against it:
- CN(C)C(=O)c1cc2ccc3c(c2c(-c2ccc4c(c2)OCO4)c1C(=O)O)OCO3 — higher, > 10 µM
- NC(=O)c1cc2ccc3c(c2c(-c2ccc4c(c2)OCO4)c1C(N)=O)OCO3 — higher, > 10 µM
- CN1Cc2c(cc3ccc4c(c3c2-c2ccc3c(c2)OCO3)OCO4)C1=O — higher, > 3 µM
- Cc1c(C(=O)OCCCO)cc2ccc3c(c2c1-c1ccc2c(c1)OCO2)OCO3 — higher, > 10 µM
- O=C1OC(O)c2c1c(-c1ccc3c(c1)OCO3)c1c3c(ccc1c2O)OCO3 (stereo not drawn) — higher, > 10 µM

Test system: not listed separately
Assay: Effective concentration to inhibit 50% of human immunodeficiency virus replication in a cell culture model
Format: functional
Conditions: not given

Point of comparison: Nc1ccn([C@H]2CC[C@@H](CO)O2)c(=O)n1 [ZALCITABINE], EC50 0.8 µM. Against it:
- CN(C)C(=O)c1cc2ccc3c(c2c(-c2ccc4c(c2)OCO4)c1C(=O)O)OCO3 — higher, > 70 µM
- NC(=O)c1cc2ccc3c(c2c(-c2ccc4c(c2)OCO4)c1C(N)=O)OCO3 — higher, > 100 µM
- CN1Cc2c(cc3ccc4c(c3c2-c2ccc3c(c2)OCO3)OCO4)C1=O — higher, > 8 µM
- Cc1c(C(=O)OCCCO)cc2ccc3c(c2c1-c1ccc2c(c1)OCO2)OCO3 — higher, > 10 µM
- O=C1OC(O)c2c1c(-c1ccc3c(c1)OCO3)c1c3c(ccc1c2O)OCO3 (stereo not drawn) — higher, > 15 µM
- CN1Cc2cc3ccc4c(c3c(-c3ccc5c(c3)OCO5)c2C1=O)OCO4 — higher, > 26 µM

Test system: Human gammaherpesvirus 4
Assay: Effective concentration to inhibit 50% of epstein Barr virus replication in a cell culture model
Format: functional, organism-based
Conditions: not given

CN(C)C(=O)c1cc2ccc3c(c2c(-c2ccc4c(c2)OCO4)c1C(=O)O)OCO3 and NC(=O)c1cc2ccc3c(c2c(-c2ccc4c(c2)OCO4)c1C(N)=O)OCO3 cannot be ordered by EC50: > 20 µM for the first, > 20 µM for the second.

CN1Cc2c(cc3ccc4c(c3c2-c2ccc3c(c2)OCO3)OCO4)C1=O and CN1Cc2cc3ccc4c(c3c(-c3ccc5c(c3)OCO5)c2C1=O)OCO4 cannot be ordered by EC50: > 20 µM for the first, > 20 µM for the second.

Cc1c(C(=O)OCCCO)cc2ccc3c(c2c1-c1ccc2c(c1)OCO2)OCO3 and O=C1OC(O)c2c1c(-c1ccc3c(c1)OCO3)c1c3c(ccc1c2O)OCO3 (stereo not drawn) cannot be ordered by EC50: > 15 µM for the first, > 10 µM for the second.

Test system: CCRF-CEM
Assay: Cytotoxicity against CEM cell lines of human
Format: functional
Conditions: read-out: ID50 (the source's name)

Point of comparison: Cc1c(C(=O)OCCCO)cc2ccc3c(c2c1-c1ccc2c(c1)OCO2)OCO3, IC50 46 µM. Against it:
- Nc1ccn([C@H]2CC[C@@H](CO)O2)c(=O)n1 [ZALCITABINE] — 9.2-fold lower, 5 µM
- CN(C)C(=O)c1cc2ccc3c(c2c(-c2ccc4c(c2)OCO4)c1C(=O)O)OCO3 — 1.7-fold higher, 76 µM
- NC(=O)c1cc2ccc3c(c2c(-c2ccc4c(c2)OCO4)c1C(N)=O)OCO3 — higher, > 100 µM
- CN1Cc2c(cc3ccc4c(c3c2-c2ccc3c(c2)OCO3)OCO4)C1=O — 7.7-fold lower, 6 µM
- O=C1OC(O)c2c1c(-c1ccc3c(c1)OCO3)c1c3c(ccc1c2O)OCO3 (stereo not drawn) — within 1.5-fold, 39 µM
- CN1Cc2cc3ccc4c(c3c(-c3ccc5c(c3)OCO5)c2C1=O)OCO4 — 1.7-fold lower, 27 µM

Test system: MT2
Assay: Cytotoxicity against MT-2 cell lines of human
Format: functional
Conditions: read-out: ID50 (the source's name)

Point of comparison: CN1Cc2c(cc3ccc4c(c3c2-c2ccc3c(c2)OCO3)OCO4)C1=O, IC50 8 µM. Against it:
- Nc1ccn([C@H]2CC[C@@H](CO)O2)c(=O)n1 [ZALCITABINE] — 8.8-fold higher, 70 µM
- CN(C)C(=O)c1cc2ccc3c(c2c(-c2ccc4c(c2)OCO4)c1C(=O)O)OCO3 — 8.8-fold higher, 70 µM
- NC(=O)c1cc2ccc3c(c2c(-c2ccc4c(c2)OCO4)c1C(N)=O)OCO3 — higher, > 100 µM
- Cc1c(C(=O)OCCCO)cc2ccc3c(c2c1-c1ccc2c(c1)OCO2)OCO3 — within 1.5-fold, 10 µM
- O=C1OC(O)c2c1c(-c1ccc3c(c1)OCO3)c1c3c(ccc1c2O)OCO3 (stereo not drawn) — 1.9-fold higher, 15 µM
- CN1Cc2cc3ccc4c(c3c(-c3ccc5c(c3)OCO5)c2C1=O)OCO4 — 3.2-fold higher, 26 µM
